Results reported in ChEMBL document CHEMBL5715938, “The protein kinase Cbeta-selective inhibitor, Enzastaurin (LY317615.HCl), suppresses signaling through the AKT pathway, induces apoptosis, and suppresses growth of human colon cancer and glioblastoma xenografts” (Cancer Res, 2005).
Calls of active or inactive are those of the source. No cut-off for these calls is given here.

Columns and labels:
[1] = target: Protein kinase C epsilon type (Homo sapiens, UniProt Q02156); assay: Inhibition of recombinant human PKCepsilon using myelin basic protein as substrate incubated for 60 mins in presence of […] and ATP by microbeta scintillation counter analysis
Protein kinase C epsilon type, sequence (Q02156 whole entry): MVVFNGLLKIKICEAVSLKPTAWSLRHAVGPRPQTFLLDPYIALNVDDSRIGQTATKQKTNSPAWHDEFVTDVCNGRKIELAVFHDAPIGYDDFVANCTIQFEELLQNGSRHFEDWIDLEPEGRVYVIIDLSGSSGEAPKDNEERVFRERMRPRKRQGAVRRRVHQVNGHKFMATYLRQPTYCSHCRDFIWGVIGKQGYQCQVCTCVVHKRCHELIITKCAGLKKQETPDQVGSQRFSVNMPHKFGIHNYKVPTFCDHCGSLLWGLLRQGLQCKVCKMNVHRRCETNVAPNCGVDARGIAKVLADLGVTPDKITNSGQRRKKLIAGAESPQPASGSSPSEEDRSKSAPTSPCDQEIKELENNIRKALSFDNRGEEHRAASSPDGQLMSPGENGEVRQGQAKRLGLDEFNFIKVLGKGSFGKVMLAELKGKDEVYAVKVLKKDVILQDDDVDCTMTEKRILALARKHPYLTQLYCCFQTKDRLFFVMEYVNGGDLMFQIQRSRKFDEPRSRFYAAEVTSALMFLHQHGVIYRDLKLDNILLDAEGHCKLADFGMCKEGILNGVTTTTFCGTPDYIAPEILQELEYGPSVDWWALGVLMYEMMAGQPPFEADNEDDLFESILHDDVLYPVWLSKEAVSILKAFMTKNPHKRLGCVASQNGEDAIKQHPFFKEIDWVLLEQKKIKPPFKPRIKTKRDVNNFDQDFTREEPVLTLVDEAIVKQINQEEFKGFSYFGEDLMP
Method in brief: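 Recombinant human PKCε at 719 pmol/L. Myelin basic protein substrate at 0.25 mg/mL. 30 µmol/L ATP plus 32P-ATP. Started with enzyme, 60 min at room temperature, H3PO4 quench. Phosphocellulose filter capture, scintillation counting. 10-point series 1–2,000 nmol/L. IC50 from three-variable logistic fit.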

PC-3 = assay: Antiproliferative activity against human PC-3 cells assessed as reduction in cell growth upto 10 uM measured after 6 days by propidium iodide staining based analysis; format: functional; settings: time 6.0 day
Method in brief: (§1)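 ATCC-sourced lines grown without antibiotics; 1,000 cells/well in 1% FBS medium, refed ±drug on days 1 and 4 over a 6-day course. On day 7, propidium iodide (10 μg/mL in D-PBS) read after 30 min for nonviable cells, plate frozen at -80°C 2 h, thawed and reread; proliferative index = postfreeze minus prefreeze signal.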

K562 = assay: Antiproliferative activity against human K562 cells assessed as reduction in cell growth upto 10 uM measured after 6 days by propidium iodide staining based analysis; format: functional; settings: time 6.0 day; method in brief: as §1
Hs-578T = assay: Antiproliferative activity against human Hs-578T cells assessed as reduction in cell growth upto 10 uM measured after 6 days by propidium iodide staining based analysis; format: functional; settings: time 6.0 day; method in brief: as §1
HOP-62 = assay: Antiproliferative activity against human HOP-62 cells assessed as reduction in cell growth upto 10 uM measured after 6 days by propidium iodide staining based analysis; format: functional; settings: time 6.0 day; method in brief: as §1
NCI-H23 = assay: Antiproliferative activity against human NCI-H23 cells assessed as reduction in cell growth upto 10 uM measured after 6 days by propidium iodide staining based analysis; format: functional; settings: time 6.0 day; method in brief: as §1
SK-OV-3 = assay: Antiproliferative activity against human SK-OV-3 cells assessed as reduction in cell growth upto 10 uM measured after 6 days by propidium iodide staining based analysis; format: functional; settings: time 6.0 day; method in brief: as §1
RXF 393 = assay: Antiproliferative activity against human RXF 393 cells assessed as reduction in cell growth upto 10 uM measured after 6 days by propidium iodide staining based analysis; format: functional; settings: time 6.0 day; method in brief: as §1
[2] = target: Protein kinase C alpha type (Homo sapiens) (UniProt P17252); assay: Inhibition of PKCalpha (unknown origin) at 1 micromol/L relative to control; settings: dose 1.0 µmol/L
Method in brief: (§2)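 Commercial kinase profiler panel run to the provider's protocol, with the compound tested at 1 µmol/L. Activity is expressed as percent of kinase activity without compound.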

[3] = target: Protein kinase C theta type (Homo sapiens) (UniProt Q04759); assay: Inhibition of PKCteta (unknown origin) at 1 micromol/L relative to control; settings: dose 1.0 µmol/L; method in brief: as §2
[4] = target: Protein kinase C epsilon type (Homo sapiens) (UniProt Q02156); assay: Inhibition of PKCepsilon (unknown origin) at 1 micromol/L relative to control; settings: dose 1.0 µmol/L; method in brief: as §2
Protein kinase C epsilon type (Homo sapiens), sequence (Q02156 whole entry): as the sequence (Q02156 whole entry) above

[5] = target: Protein kinase C eta type (Homo sapiens) (UniProt P24723); assay: Inhibition of PKCeta (unknown origin) at 1 micromol/L relative to control; settings: dose 1.0 µmol/L; method in brief: as §2
Protein kinase C eta type (Homo sapiens), sequence (P24723 whole entry): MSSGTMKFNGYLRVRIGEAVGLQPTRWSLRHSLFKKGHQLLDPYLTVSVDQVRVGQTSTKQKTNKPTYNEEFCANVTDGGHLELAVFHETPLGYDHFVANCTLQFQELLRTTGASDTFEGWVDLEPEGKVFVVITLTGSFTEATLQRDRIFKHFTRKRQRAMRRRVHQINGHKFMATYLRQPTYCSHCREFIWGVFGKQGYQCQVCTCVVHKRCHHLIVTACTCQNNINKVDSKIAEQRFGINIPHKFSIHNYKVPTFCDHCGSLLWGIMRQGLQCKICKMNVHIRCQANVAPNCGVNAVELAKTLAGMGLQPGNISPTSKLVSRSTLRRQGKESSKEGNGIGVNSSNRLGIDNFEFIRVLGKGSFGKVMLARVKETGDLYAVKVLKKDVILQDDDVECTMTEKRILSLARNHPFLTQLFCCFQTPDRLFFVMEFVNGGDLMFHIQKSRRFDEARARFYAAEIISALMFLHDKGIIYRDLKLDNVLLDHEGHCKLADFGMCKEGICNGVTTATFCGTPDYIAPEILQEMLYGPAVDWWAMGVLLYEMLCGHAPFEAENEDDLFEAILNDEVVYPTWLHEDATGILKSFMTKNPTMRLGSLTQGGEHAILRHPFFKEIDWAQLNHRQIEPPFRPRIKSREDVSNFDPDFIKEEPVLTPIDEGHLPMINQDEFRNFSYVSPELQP

[6] = target: RAC-alpha serine/threonine-protein kinase (Homo sapiens) (UniProt P31749); assay: Inhibition of PKBalpha (unknown origin) at 1 micromol/L relative to control; settings: dose 1.0 µmol/L; method in brief: as §2
[7] = target: RAC-beta serine/threonine-protein kinase (Homo sapiens) (UniProt P31751); assay: Inhibition of PKBbeta (unknown origin) at 1 micromol/L relative to control; settings: dose 1.0 µmol/L; method in brief: as §2
Homo sapiens = species on record: Homo sapiens; assay: Inhibition of p70S6K (unknown origin) at 1 micromol/L relative to control; settings: dose 1.0 µmol/L; method in brief: as §2
[8] = target: Mitogen-activated protein kinase 14 (Homo sapiens) (UniProt Q16539); assay: Inhibition of SAPK2alpha (unknown origin) at 1 micromol/L relative to control; settings: dose 1.0 µmol/L; method in brief: as §2
Mitogen-activated protein kinase 14 (Homo sapiens), sequence (Q16539 whole entry): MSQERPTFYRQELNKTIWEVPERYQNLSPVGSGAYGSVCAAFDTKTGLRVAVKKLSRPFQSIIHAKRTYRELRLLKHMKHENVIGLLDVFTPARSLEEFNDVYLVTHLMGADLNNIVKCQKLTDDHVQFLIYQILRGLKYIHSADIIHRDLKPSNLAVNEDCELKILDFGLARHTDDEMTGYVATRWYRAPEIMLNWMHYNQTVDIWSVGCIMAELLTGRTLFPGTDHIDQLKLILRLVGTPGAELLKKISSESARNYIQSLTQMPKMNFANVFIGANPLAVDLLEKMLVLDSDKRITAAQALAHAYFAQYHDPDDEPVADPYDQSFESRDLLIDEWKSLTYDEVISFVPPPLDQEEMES

[9] = target: Mitogen-activated protein kinase 13 (Homo sapiens) (UniProt O15264); assay: Inhibition of SAPK4 (unknown origin) at 1 micromol/L relative to control; settings: dose 1.0 µmol/L; method in brief: as §2
Mitogen-activated protein kinase 13 (Homo sapiens), sequence (O15264 whole entry): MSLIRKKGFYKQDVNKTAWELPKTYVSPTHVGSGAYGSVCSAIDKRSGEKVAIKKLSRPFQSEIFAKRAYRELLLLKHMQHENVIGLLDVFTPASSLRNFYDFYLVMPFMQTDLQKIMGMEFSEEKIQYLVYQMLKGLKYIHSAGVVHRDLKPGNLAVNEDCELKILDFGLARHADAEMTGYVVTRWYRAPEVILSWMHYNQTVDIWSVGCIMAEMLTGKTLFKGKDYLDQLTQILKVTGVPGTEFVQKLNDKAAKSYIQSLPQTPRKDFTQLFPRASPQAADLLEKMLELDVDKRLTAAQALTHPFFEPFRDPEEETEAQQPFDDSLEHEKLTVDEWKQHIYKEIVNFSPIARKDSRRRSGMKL

[10] = target: Mitogen-activated protein kinase 9 (Homo sapiens) (UniProt P45984); assay: Inhibition of JNK2alpha2 (unknown origin) at 1 micromol/L relative to control; settings: dose 1.0 µmol/L
Method in brief: (§3)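 Upstate Kinase Profiler panel at 1 μmol/L drug, run per provider; data expressed as percent of kinase activity without drug.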

[11] = target: Mitogen-activated protein kinase 1 (Homo sapiens) (UniProt P28482); assay: Inhibition of MAPK1 (unknown origin) at 1 micromol/L relative to control; settings: dose 1.0 µmol/L; method in brief: as §3
Mitogen-activated protein kinase 1 (Homo sapiens), sequence (P28482 whole entry): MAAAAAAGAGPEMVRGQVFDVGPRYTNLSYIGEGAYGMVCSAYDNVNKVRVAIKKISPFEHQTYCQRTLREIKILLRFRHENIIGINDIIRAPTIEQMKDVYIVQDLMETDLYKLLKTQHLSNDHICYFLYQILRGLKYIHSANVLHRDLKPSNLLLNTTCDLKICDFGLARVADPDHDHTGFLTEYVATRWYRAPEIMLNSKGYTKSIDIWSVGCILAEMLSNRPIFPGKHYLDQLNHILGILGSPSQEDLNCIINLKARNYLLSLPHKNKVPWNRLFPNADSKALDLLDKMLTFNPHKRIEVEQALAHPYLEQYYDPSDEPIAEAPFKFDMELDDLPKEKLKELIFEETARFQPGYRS

[12] = target: Serine/threonine-protein kinase N2 (Homo sapiens) (UniProt Q16513); assay: Inhibition of PRK2 (unknown origin) at 1 micromol/L relative to control; settings: dose 1.0 µmol/L; method in brief: as §2
Serine/threonine-protein kinase N2 (Homo sapiens), sequence (Q16513 whole entry, looked up): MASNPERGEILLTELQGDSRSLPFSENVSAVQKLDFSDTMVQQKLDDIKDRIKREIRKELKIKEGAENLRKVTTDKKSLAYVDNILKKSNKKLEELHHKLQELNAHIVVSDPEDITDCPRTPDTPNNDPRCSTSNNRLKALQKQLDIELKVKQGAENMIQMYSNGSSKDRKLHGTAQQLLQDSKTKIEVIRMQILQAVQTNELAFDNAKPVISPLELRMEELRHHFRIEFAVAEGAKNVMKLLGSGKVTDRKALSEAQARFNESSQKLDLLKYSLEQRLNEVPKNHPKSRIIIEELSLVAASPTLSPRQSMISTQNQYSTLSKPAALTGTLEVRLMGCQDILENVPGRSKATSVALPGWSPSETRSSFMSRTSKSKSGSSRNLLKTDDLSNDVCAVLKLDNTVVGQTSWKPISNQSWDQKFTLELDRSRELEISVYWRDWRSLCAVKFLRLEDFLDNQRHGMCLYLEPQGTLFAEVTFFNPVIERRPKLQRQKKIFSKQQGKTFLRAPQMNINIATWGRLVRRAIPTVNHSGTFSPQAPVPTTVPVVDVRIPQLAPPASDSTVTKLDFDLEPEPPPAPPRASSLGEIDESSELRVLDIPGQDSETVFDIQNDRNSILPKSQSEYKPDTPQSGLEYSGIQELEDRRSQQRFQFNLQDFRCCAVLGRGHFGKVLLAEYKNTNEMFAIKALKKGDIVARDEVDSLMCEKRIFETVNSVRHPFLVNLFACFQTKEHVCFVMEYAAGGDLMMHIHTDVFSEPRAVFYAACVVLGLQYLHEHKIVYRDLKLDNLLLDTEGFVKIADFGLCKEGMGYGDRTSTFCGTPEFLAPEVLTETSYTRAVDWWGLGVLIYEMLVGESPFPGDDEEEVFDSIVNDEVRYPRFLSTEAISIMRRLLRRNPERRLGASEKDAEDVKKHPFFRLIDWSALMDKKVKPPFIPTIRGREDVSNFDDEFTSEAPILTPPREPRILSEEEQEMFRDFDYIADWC

[13] = target: Proto-oncogene tyrosine-protein kinase Src (Homo sapiens) (UniProt P12931); assay: Inhibition of c-SRC (unknown origin) at 1 micromol/L relative to control; settings: dose 1.0 µmol/L; method in brief: as §2
Proto-oncogene tyrosine-protein kinase Src (Homo sapiens), sequence (P12931 2-536 limits assumed): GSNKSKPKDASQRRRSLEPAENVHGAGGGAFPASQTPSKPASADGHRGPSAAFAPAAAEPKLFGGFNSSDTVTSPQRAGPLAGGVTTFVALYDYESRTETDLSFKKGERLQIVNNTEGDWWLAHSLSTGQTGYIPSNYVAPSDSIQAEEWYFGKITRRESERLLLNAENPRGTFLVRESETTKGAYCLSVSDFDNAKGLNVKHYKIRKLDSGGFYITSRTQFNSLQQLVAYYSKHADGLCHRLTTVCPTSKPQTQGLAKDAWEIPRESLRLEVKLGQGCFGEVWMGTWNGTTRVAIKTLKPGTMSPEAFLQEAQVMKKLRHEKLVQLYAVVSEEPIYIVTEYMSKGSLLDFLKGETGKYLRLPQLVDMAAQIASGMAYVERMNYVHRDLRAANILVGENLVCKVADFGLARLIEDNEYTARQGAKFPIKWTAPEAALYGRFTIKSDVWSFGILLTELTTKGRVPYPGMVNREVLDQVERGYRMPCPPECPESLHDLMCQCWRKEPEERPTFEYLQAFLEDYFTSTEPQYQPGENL

U-87 MG = assay: Antitumor activity against human U-87 MG cells xenografted in athymic nude mouse assessed as reduction in tumor growth at 75 mg/kg, po administered twice daily measured after 21 days; format: functional, organism-based; settings: U-87MG ATCC, time 21.0 day
Method in brief: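 Female athymic nude mice, 6–8 weeks, 5 million cells s.c. flank in 1:1 serum-free medium/matrigel; at group mean 100 mm³, 75 mg/kg by gavage twice daily in 10% acacia for 21 days, n = 9/group, vehicle controls; caliper volume A²×B×0.536; two-way repeated measures analysis.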

HCT-116 = assay: Antitumor activity against human HCT-116 cells xenografted in athymic nude mouse assessed as reduction in GSK3beta phosphorylation at serine 9 residue at 75 mg/kg, po administered twice daily by Western blotting analysis; format: functional, organism-based; settings: time <= 8.0 hrs, TDE = time-dependent effect

Cl.Cn1cc(C2=C(c3cn(C4CCN(Cc5ccccn5)CC4)c4ccccc34)C(=O)NC2=O)c2ccccc21 [ENZASTAURIN HYDROCHLORIDE]
IC50 [1]: 110 nM | Activity (PC-3): Active | Activity (K562): Active | Activity (Hs-578T): inactive | Activity (HOP-62): inactive | Activity (NCI-H23): inactive | Activity (SK-OV-3): inactive | Activity (RXF 393): inactive | % control activity [2]: 23% | % control activity [3]: 2% | % control activity [4]: 9% | % control activity [5]: 53% | % control activity [6]: 75% | % control activity [7]: 100% | % control activity (Homo sapiens): 52% | % control activity [8]: 101% | % control activity [9]: 97% | % control activity [10]: 103% | % control activity [11]: 114% | % control activity [12]: 88% | % control activity [13]: 101% | Activity (U-87 MG): Active | Activity (HCT-116): Tde
